Measurements taken from ChEMBL document CHEMBL1156756, “4-Oxo-beta-lactams (azetidine-2,4-diones) are potent and selective inhibitors of human leukocyte elastase” (J Med Chem, 2010).
Active and inactive are the calls of the source. No cut-off for these calls is given here.

How the values were obtained:
[1] = biological target: T1, Myeloblastin (Homo sapiens) (UniProt P24158); test: Inhibition of human proteinase 3
T1 sequence (whole entry): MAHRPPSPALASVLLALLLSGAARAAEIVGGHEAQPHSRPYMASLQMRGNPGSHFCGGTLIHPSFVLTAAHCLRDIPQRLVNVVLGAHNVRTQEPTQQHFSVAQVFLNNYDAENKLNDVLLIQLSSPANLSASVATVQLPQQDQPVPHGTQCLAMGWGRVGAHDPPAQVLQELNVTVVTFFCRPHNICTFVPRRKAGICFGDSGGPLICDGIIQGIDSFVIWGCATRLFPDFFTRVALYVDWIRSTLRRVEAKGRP
Procedure, shortened: (§1)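 Proteinase 3 stock (325 nM in 0.05 M acetate pH 6, 150 mM NaCl) mixed at 25 °C with inhibitor in DMSO and MeOSuc-Ala-Ala-Pro-Val-p-nitroanilide (stock 50 mM in DMSO) in 0.1 M HEPES pH 7.2. A410 followed for 20 000 s. Progress curves fitted to slow-binding equations. Uninhibited controls ran linearly.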

[2] = biological target: T2, Cathepsin G (Homo sapiens) (UniProt P08311); test: Inhibition of human cathepsin G at 60 uM
T2 sequence (whole entry): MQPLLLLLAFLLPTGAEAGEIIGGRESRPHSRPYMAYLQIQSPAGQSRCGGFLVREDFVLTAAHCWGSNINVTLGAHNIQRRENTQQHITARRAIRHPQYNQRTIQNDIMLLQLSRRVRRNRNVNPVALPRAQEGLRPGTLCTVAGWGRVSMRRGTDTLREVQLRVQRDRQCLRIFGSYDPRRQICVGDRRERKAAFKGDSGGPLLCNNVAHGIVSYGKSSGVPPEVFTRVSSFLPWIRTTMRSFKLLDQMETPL
Procedure, shortened: (§2)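 Cathepsin G stock (680 nM in 0.05 M acetate, pH 5.5) mixed at 25 °C with inhibitor in DMSO and Suc-Ala-Ala-Pro-Phe-p-nitroanilide (stock 42.5 mM in DMSO) in 0.1 M HEPES pH 7.5. A410 recorded continuously for 20 min. Progress curves fitted with slow-binding kinetics. Uninhibited controls ran linearly. Highest concentration tested 60 μM.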

Papain (Carica papaya) = biological target: T3, Papain (Carica papaya) (UniProt P00784); test: Inhibition of papaya papain at 60 uM
T3 sequence (whole entry): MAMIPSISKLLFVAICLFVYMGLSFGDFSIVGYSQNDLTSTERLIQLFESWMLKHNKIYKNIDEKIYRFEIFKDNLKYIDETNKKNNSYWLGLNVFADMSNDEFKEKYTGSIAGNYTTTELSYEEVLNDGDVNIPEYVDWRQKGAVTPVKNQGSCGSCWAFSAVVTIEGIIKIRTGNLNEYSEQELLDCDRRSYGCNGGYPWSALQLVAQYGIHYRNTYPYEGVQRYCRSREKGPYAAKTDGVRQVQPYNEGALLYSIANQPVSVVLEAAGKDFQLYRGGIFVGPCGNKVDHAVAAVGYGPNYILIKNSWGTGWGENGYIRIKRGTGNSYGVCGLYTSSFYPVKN
Procedure, shortened: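 Incubation method. Activated papain was held with inhibitor at 25 °C in 50 mM potassium phosphate pH 7.0 with 2.5 mM EDTA. At intervals, aliquots were assayed with BAPA substrate (stock 10 mM in DMSO) in the same buffer, reading A410 for 4 min. Inhibitor-free controls were run in parallel.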

[3] = biological target: T1, Myeloblastin (Homo sapiens); test: Inhibition of human proteinase 3 at 60 uM; procedure, shortened: as §1
[4] = Chemical stability in phosphate buffer assessed as half life at pH 7.4; type: physicochemical
[5] = Stability in human plasma assessed as half life at pH 7.4
[6] = biological target: T2, Cathepsin G (Homo sapiens); test: Inhibition of human cathepsin G; procedure, shortened: as §2
[7] = biological target: T1, Myeloblastin (Homo sapiens); test: Inhibition of human proteinase 3 at 10 uM; procedure, shortened: as §1

Row | SMILES | Activity (Papain (Carica papaya)) | Activity ([1]; TDE = time-dependent effect) | also measured
1 | CCC1(CC)C(=O)N(c2ccc(CSc3nc4cc(C(=O)O)ccc4o3)cc2)C1=O | inactive |  | Activity [1]: 689 M⁻¹ s⁻¹; Activity [2]: inactive
2 | CC1(Cc2ccccc2)C(=O)N(c2ccccc2)C1=O | inactive |  | inhibition [3]: 22%; Activity [2]: inactive
3 | CCC1(Cc2ccccc2)C(=O)N(c2ccccc2)C1=O | inactive |  | Activity [1]: 20.2 M⁻¹ s⁻¹; Activity [2]: inactive
4 | CCC1(CC)C(=O)N(c2ccccc2C)C1=O |  | tde | 
5 | CCC1(CC)C(=O)N(c2ccc(OC)cc2)C1=O |  | tde | 
6 | CCC1(CC)C(=O)N(Cc2ccccc2)C1=O |  | tde | 
7 | CCC1(CC)C(=O)N(c2ccccc2CSc2nnc(-c3ccccc3)o2)C1=O |  | tde | 
8 | CCC1(CC)C(=O)N(c2cccnc2)C1=O |  | tde | 
9 | CC1(C)C(=O)N(c2ccc(Cl)cc2)C1=O |  | tde | 
10 | CCCCC1(CC)C(=O)N(c2ccccc2)C1=O | inactive |  | Activity [6]: 47.3 M⁻¹ s⁻¹
11 | CCOC(=O)CN1C(=O)C(CC)(CC)C1=O |  | tde | 
12 | CCC1(CC)C(=O)N(c2ccccc2CSc2nccn2C)C1=O |  | tde | 
13 | CCC1(CC(C)C)C(=O)N(c2ccccc2)C1=O |  | tde | 
14 | CC1(C)C(=O)N(Cc2ccccc2)C1=O |  | tde | 
15 | CCC1(CC)C(=O)N(c2ccc(C)cc2)C1=O |  | tde | 
16 | CCC1(CC)C(=O)N(c2ccc(C#N)cc2)C1=O | inactive |  | inhibition [7]: 16%; Activity [6]: 36.5 M⁻¹ s⁻¹
17 | CC1(C)C(=O)N(c2ccccc2)C1=O |  | tde | 
18 | CCC1(CC)C(=O)N(c2ccc(Cl)cc2)C1=O |  | tde | 

Continued, in another order:

Row | Activity (Papain (Carica papaya)) | Activity ([1]; TDE = time-dependent effect) | SMILES | also measured
19 |  | tde | CCC1(CC)C(=O)N(c2ccc(CSc3nc4ccccc4s3)cc2)C1=O | half-life [4]: 10 h; half-life [5]: 0.4 h
20 |  | tde | CCC1(CC)C(=O)N(c2ccccc2CSc2nc3ccccc3s2)C1=O | half-life [4]: 37 h; half-life [5]: 1.6 h
21 | inactive |  | CCC1(CC)C(=O)N(c2ccc(CSc3nc4ccccc4s3)nc2)C1=O | Activity [1]: 4080 M⁻¹ s⁻¹; Activity [2]: inactive; half-life [4]: 13 h; half-life [5]: 0.2 h
22 | inactive |  | CCC1(CC)C(=O)N(c2ccc(CSc3ccccc3)cc2)C1=O | Activity [1]: 122 M⁻¹ s⁻¹
23 | inactive |  | CCC1(CC)C(=O)N(c2ccccc2CSc2nc3ccccc3o2)C1=O | Activity [1]: 361 M⁻¹ s⁻¹; Activity [2]: inactive
24 |  | tde | CCC1(CC)C(=O)N(c2ccccc2)C1=O | 
25 |  | tde | CCC1(CC)C(=O)N(c2ccc(C)nc2)C1=O | 
26 | inactive |  | CCC1(CC)C(=O)N(c2cccc3ccccc23)C1=O | Activity [6]: 35.6 M⁻¹ s⁻¹
27 | inactive |  | CCC1(CC)C(=O)N(c2ccc(CSc3nc4ccccc4o3)cc2)C1=O | Activity [1]: 29.6 M⁻¹ s⁻¹; Activity [2]: inactive
28 |  | tde | CCC1(CC)C(=O)N(c2ccc(CSc3nnc(-c4ccccc4)o3)cc2)C1=O | 
